Results taken from ChEMBL document CHEMBL4354843, “Structure-Based Design of a Potent and Selective Covalent Inhibitor for SRC Kinase That Targets a P-Loop Cysteine” (J Med Chem, 2020).

Tests used:
[1] = molecular target: Tyrosine-protein kinase HCK (Homo sapiens, UniProt P08631); assay: Binding affinity to wild-type human full length HCK (M22 to P526 residues) expressed in bacterial expression system assessed as residual binding level at 1 uM by Kinomescan method relative to control
Outline: (§1)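 KinomeScan, an active site-directed competition binding panel of 468 kinases. The test compound was at 1 μM. The readout is remaining kinase binding as a percentage of the DMSO control. Scores above 35% were treated as weak binding and not listed.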

[2] = molecular target: Dual specificity mitogen-activated protein kinase kinase 1 (Homo sapiens) (UniProt Q02750); assay: Binding affinity to wild-type human full length MEK1 (M1 to V393 residues) expressed in mammalian expression system assessed as residual binding level at 1 uM by Kinomescan method relative to control; outline: as §1
[3] = molecular target: Muscle, skeletal receptor tyrosine-protein kinase (Homo sapiens) (UniProt O15146); assay: Binding affinity to wild-type human partial length MUSK (M553 to V869 residues) expressed in bacterial expression system assessed as residual binding level at 1 uM by Kinomescan method relative to control
[4] = molecular target: Serine/threonine-protein kinase 25 (Homo sapiens) (UniProt O00506); assay: Binding affinity to wild-type human partial length YSK1 (V14 to H295 residues) expressed in bacterial expression system assessed as residual binding level at 1 uM by Kinomescan method relative to control
[5] = molecular target: Ephrin type-B receptor 1 (Homo sapiens) (UniProt P54762); assay: Binding affinity to wild-type human partial length EPHB1 (P589 to T911 residues) expressed in bacterial expression system assessed as residual binding level at 1 uM by Kinomescan method relative to control
[6] = molecular target: Homeodomain-interacting protein kinase 4 (Homo sapiens) (UniProt Q8NE63); assay: Binding affinity to wild-type human partial length HIPK4 (M1 to V384 residues) expressed in bacterial expression system assessed as residual binding level at 1 uM by Kinomescan method relative to control
[7] = molecular target: Calcium-dependent protein kinase 1 (Plasmodium falciparum) (UniProt P62344); assay: Binding affinity to wild-type Plasmodium falciparum full length CDPK1 (M1 to S524 residues) expressed in mammalian expression system assessed as residual binding level at 1 uM by Kinomescan method relative to control; outline: as §1
[8] = molecular target: Serine/threonine-protein kinase pim-2 (Homo sapiens) (UniProt Q9P1W9); assay: Binding affinity to wild-type human partial length PIM2 (M1 to E291 residues) expressed in bacterial expression system assessed as residual binding level at 1 uM by Kinomescan method relative to control
[9] = molecular target: Casein kinase I isoform gamma-2 (Homo sapiens) (UniProt P78368); assay: Binding affinity to wild-type human full length CSNK1G2 (M1 to K415 residues) expressed in bacterial expression system assessed as residual binding level at 1 uM by Kinomescan method relative to control
Outline: (§2)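 Active-site-directed KinomeScan competition binding panel covering 468 kinases, compound tested at 1 μM. Each readout is the kinase signal remaining with compound, expressed as a percentage of the DMSO control. […]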

[10] = molecular target: Calcium/calmodulin-dependent protein kinase type 1G (Homo sapiens) (UniProt Q96NX5); assay: Binding affinity to wild-type human partial length CAMK1G (M1 to A342 residues) expressed in bacterial expression system assessed as residual binding level at 1 uM by Kinomescan method relative to control
[11] = molecular target: Serine/threonine-protein kinase Nek5 (Homo sapiens) (UniProt Q6P3R8); assay: Binding affinity to wild-type human partial length NEK5 (M1 to M279 residues) expressed in bacterial expression system assessed as residual binding level at 1 uM by Kinomescan method relative to control
[12] = molecular target: Serine/threonine-protein kinase LATS1 (Homo sapiens) (UniProt O95835); assay: Binding affinity to wild-type human partial length LATS1 (Q678 to V1130 residues) expressed in bacterial expression system assessed as residual binding level at 1 uM by Kinomescan method relative to control
[13] = molecular target: Calcium/calmodulin-dependent protein kinase type IV (Homo sapiens) (UniProt Q16566); assay: Binding affinity to wild-type human partial length CAMK4 (A22 to A322 residues) expressed in bacterial expression system assessed as residual binding level at 1 uM by Kinomescan method relative to control
[14] = molecular target: Tyrosine-protein kinase ZAP-70 (Homo sapiens) (UniProt P43403); assay: Binding affinity to wild-type human partial length ZAP70 (D20 to G299 residues) expressed in mammalian expression system assessed as residual binding level at 1 uM by Kinomescan method relative to control
[15] = molecular target: NT-3 growth factor receptor (Homo sapiens) (UniProt Q16288); assay: Binding affinity to wild-type human partial length TRKC (Q531 to G825 residues) expressed in mammalian expression system assessed as residual binding level at 1 uM by Kinomescan method relative to control
[16] = molecular target: Wee1-like protein kinase (Homo sapiens) (UniProt P30291); assay: Binding affinity to wild-type human partial length WEE1 (M291 to K575 residues) expressed in bacterial expression system assessed as residual binding level at 1 uM by Kinomescan method relative to control
[17] = molecular target: Mitogen-activated protein kinase 9 (Homo sapiens) (UniProt P45984); assay: Binding affinity to wild-type human full length JNK2 (M1 to Q382 residues) expressed in mammalian expression system assessed as residual binding level at 1 uM by Kinomescan method relative to control; outline: as §1
[18] = molecular target: Myosin light chain kinase (Homo sapiens) (UniProt Q32MK0); assay: Binding affinity to wild-type human partial length MLCK (D488 to K800 residues) expressed in bacterial expression system assessed as residual binding level at 1 uM by Kinomescan method relative to control
[19] = molecular target: Serine/threonine-protein kinase SIK2 (Homo sapiens) (UniProt Q9H0K1); assay: Binding affinity to wild-type human full length SIK2 (M1 to N926 residues) expressed in bacterial expression system assessed as residual binding level at 1 uM by Kinomescan method relative to control
Outline: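 Active site-directed binding assay (KinomeScan) run across a 468-kinase panel, with the test compound at 1 μM. The read-out is the remaining kinase signal in the presence of compound, expressed as a percentage of the DMSO control. Scores above 35% were taken as weak binding and were not reported.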

[20] = molecular target: Serine/threonine-protein kinase MARK1 (Homo sapiens) (UniProt Q9P0L2); assay: Binding affinity to wild-type human partial length MARK1 (Q30 to T341 residues) expressed in bacterial expression system assessed as residual binding level at 1 uM by Kinomescan method relative to control
Outline: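 Active-site-directed competition binding panel of 468 kinases (KinomeScan), compound at 1 μM. The read-out is kinase remaining bound, given as a percentage of the DMSO control. […]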

[21] = molecular target: Serine/threonine-protein kinase 17B (Homo sapiens) (UniProt O94768); assay: Binding affinity to wild-type human full length DRAK2 (M1 to C372 residues) expressed in bacterial expression system assessed as residual binding level at 1 uM by Kinomescan method relative to control; outline: as §2
Serine/threonine-protein kinase 17B (Homo sapiens), sequence (O94768 whole entry, the tested form may be a part): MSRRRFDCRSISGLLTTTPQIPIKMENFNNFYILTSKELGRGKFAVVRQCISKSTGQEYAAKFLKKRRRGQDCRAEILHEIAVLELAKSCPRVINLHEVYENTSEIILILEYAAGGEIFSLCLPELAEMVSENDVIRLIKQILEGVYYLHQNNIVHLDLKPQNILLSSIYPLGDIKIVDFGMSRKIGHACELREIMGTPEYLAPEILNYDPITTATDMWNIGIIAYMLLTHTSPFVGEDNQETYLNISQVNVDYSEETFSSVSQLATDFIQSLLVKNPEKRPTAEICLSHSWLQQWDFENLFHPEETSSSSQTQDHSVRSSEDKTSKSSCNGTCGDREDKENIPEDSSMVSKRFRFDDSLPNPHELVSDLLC

Ephrin type-B receptor 1 (Homo sapiens), sequence (P54762 whole entry, the tested form may be a part): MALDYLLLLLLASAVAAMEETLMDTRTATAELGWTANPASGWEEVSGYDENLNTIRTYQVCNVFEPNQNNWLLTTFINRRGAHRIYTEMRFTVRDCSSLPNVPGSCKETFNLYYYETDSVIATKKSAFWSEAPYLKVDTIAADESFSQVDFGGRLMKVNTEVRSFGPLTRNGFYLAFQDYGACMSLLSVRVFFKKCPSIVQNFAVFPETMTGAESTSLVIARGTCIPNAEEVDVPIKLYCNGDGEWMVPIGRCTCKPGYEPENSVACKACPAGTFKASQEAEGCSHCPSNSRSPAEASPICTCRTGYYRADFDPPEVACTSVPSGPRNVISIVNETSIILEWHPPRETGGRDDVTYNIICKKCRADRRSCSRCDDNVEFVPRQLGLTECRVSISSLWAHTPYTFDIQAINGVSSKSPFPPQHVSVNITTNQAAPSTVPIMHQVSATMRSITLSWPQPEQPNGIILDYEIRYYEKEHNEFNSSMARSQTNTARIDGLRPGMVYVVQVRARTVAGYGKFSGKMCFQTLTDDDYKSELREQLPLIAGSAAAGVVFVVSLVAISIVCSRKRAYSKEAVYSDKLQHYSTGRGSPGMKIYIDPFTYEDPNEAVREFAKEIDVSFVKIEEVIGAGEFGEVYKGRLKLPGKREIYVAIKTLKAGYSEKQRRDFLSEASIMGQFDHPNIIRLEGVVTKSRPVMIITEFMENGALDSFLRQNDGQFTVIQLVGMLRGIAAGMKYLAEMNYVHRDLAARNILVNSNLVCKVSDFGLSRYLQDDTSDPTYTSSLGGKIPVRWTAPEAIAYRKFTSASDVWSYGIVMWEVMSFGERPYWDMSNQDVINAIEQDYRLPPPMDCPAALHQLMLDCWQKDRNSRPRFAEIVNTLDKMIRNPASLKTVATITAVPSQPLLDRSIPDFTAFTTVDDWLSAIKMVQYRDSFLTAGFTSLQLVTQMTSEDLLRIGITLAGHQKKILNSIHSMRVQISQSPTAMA
Casein kinase I isoform gamma-2 (Homo sapiens), sequence (P78368 whole entry, looked up, the tested form may be a part, canonical isoform): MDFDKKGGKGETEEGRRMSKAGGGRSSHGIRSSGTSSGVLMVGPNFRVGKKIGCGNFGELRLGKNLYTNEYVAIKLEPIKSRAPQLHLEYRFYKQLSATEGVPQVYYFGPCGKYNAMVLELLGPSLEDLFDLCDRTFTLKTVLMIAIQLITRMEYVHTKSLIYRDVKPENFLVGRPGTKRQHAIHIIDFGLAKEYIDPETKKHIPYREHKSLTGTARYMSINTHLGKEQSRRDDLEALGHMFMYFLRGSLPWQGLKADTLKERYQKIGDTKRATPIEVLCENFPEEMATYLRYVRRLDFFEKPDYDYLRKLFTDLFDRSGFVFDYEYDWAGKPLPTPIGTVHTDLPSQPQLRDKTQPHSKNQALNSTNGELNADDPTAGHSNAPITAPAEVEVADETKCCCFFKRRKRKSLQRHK
Myosin light chain kinase (Homo sapiens), sequence (Q32MK0 whole entry, the tested form may be a part): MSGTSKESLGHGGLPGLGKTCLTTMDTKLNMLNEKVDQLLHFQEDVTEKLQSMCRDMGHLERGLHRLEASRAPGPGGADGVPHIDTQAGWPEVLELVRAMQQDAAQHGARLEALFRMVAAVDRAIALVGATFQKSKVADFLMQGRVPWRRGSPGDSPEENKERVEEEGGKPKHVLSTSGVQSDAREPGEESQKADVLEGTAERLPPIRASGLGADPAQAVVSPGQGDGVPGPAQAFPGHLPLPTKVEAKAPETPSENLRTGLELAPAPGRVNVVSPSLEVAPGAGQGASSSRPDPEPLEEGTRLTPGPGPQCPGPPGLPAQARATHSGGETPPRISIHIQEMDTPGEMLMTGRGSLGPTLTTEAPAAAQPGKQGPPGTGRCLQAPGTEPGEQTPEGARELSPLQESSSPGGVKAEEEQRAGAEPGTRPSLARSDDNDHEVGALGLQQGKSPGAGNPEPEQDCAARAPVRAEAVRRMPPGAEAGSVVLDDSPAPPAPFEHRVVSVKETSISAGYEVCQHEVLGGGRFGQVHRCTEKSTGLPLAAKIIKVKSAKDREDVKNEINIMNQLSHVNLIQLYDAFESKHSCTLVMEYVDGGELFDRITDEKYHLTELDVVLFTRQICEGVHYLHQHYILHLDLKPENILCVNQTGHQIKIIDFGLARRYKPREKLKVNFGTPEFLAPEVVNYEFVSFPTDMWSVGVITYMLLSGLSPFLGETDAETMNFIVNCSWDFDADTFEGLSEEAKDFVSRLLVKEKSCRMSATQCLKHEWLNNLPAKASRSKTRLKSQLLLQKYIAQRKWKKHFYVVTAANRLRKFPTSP
Homeodomain-interacting protein kinase 4 (Homo sapiens), sequence (Q8NE63 whole entry, the tested form may be a part): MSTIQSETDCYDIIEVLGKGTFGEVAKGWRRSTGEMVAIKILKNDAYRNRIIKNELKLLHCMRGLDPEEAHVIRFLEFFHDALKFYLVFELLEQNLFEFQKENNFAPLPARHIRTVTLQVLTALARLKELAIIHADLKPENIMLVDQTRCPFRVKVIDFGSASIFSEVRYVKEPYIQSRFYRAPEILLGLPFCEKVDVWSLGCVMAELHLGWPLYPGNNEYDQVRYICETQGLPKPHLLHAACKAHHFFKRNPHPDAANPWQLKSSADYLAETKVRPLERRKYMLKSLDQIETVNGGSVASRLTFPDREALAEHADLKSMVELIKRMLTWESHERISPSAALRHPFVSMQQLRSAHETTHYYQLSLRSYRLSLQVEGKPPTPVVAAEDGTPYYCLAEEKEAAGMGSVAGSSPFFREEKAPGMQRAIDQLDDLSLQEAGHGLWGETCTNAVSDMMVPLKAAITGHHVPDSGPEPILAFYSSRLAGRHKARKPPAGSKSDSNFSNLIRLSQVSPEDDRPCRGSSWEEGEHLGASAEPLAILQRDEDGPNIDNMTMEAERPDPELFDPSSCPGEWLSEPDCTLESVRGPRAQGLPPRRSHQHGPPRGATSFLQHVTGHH
Calcium/calmodulin-dependent protein kinase type 1G (Homo sapiens), sequence (Q96NX5 whole entry, the tested form may be a part): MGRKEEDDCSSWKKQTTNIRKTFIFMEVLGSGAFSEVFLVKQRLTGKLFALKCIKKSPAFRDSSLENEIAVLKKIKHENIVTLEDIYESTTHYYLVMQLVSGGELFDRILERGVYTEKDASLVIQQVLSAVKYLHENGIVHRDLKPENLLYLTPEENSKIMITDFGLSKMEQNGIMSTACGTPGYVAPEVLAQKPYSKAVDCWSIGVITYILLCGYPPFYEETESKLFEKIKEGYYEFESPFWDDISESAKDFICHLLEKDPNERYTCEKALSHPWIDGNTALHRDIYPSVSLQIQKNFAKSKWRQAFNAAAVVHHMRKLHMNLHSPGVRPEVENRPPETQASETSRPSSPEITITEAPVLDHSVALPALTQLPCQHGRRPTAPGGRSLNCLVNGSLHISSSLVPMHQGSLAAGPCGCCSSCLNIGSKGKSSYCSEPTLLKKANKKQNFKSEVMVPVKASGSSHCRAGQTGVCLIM
Tyrosine-protein kinase ZAP-70 (Homo sapiens), sequence (P43403 whole entry, the tested form may be a part): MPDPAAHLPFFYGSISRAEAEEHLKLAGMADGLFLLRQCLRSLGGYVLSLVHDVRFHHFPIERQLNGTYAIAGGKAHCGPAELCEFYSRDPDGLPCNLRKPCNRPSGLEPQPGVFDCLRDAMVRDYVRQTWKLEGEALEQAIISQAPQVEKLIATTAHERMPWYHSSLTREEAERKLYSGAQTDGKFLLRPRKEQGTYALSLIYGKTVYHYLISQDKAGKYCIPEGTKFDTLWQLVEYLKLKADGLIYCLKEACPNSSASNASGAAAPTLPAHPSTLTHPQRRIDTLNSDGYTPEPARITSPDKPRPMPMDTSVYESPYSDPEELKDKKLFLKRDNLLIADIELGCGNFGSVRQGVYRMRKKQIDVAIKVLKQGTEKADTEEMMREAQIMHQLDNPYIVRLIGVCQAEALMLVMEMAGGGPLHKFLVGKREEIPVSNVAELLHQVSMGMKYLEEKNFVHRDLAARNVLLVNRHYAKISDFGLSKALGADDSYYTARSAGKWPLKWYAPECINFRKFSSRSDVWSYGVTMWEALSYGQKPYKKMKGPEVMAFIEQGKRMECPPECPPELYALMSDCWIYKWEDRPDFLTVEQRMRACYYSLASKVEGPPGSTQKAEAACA
Calcium-dependent protein kinase 1 (Plasmodium falciparum), sequence (P62344 2-524 limits assumed): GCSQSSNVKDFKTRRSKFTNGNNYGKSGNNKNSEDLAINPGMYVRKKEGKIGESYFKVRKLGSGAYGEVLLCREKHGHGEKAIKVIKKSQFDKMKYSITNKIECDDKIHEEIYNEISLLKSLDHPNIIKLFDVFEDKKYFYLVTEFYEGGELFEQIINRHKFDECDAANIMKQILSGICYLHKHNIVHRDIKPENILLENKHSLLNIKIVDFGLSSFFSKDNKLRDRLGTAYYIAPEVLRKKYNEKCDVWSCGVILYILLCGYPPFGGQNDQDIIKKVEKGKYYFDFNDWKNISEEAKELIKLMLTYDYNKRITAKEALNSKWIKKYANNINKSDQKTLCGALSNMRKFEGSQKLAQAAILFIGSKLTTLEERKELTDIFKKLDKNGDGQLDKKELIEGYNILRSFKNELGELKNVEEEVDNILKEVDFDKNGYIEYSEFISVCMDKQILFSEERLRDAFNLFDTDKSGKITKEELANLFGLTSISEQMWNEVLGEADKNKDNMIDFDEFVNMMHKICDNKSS

## C=CC(=O)Nc1ccccc1Nc1nc(Nc2ccc(N3CCN(C)CC3)cc2)ncc1C(=O)Nc1c(C)cccc1Cl
[1]
  Activity: 0.8%
[2]
  Activity: 93%
[3]
  Activity: 100%
[4]
  Activity: 100%
[5]
  Activity: 66%
[6]
  Activity: 100%
[7]
  Activity: 72%
[8]
  Activity: 95%
[9]
  Activity: 100%
[10]
  Activity: 100%
[11]
  Activity: 100%
[12]
  Activity: 100%
[13]
  Activity: 100%
[14]
  Activity: 100%
[15]
  Activity: 100%
[16]
  Activity: 100%
[17]
  Activity: 94%
[18]
  Activity: 100%
[19]
  Activity: 67%
[20]
  Activity: 99%
[21]
  Activity: 100%
